Runt-SMMHC FRET = inhibitors of human RUNX1 Runt domain binding to CBFb-SMMHC; inhibition, % at 20 µM; Q01196+Q13951; 220,000 compounds, 0.74% hits; Cerulean-Runt/Venus-CBFb-SMMHC FRET ratio 530/480, 1 h;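 active = mean inhibition across duplicate retests at 20 µM reaching about 50%, limit read from the data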;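 also: inhibitors lower the FRET ratio by blocking Runt binding to CBFb-SMMHC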
RanGTP-Imp inh = inhibitors of RanGTP-importin-beta interaction, primary screen, biochemical, FRET, CFP-Ran, YFP-importin-beta, homogeneous | inhibition, % (test concentration not listed) | 300,000 compounds, 1.1% hits | cell-free CFP-Ran/YFP-importin-beta FRET ratio | AID 2216;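 active = more than half of the replicate wells show a fall in the fluorescence ratio signal beyond about 16%, limit read from the data, passing the limit was not always enough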
Runt-CBFb FRET = inhibitors of human RUNX1 Runt domain binding to CBFb | Q01196+Q13951 | Cerulean-Runt/Venus-CBFb FRET ratio 530/480, 1 h | inhibition, % at 20 µM | 220,000 compounds, 0.46% hits | AID 1496;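 active = inhibition over about 50% at 20 µM in the single-dose screen, limit read from the data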
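Schedule: protein complex preformed 1 h, compound exposure 1 h, room temperature, dark; test system: Cerulean-labeled Runt domain protein; amount: 100 nM per protein; buffer or medium: Tris 50 mM pH 7.5, KCl, K2SO4, 0.01% BSA; read-out: loss of energy transfer signal; detection: FRET fluorescence; controls: 5 µM unlabeled CBFb as full-inhibition high control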
p97 ATPase inh = human p97 ATPase inhibition; P55072; recombinant p97 ATPase, Kinase-Glo ATP luminescence, 3 h; inhibition, % at 8 µM; 220,000 compounds, 0.42% hits; in the data active = inhibition above about 15%
Target sequence (P55072 whole entry, looked up): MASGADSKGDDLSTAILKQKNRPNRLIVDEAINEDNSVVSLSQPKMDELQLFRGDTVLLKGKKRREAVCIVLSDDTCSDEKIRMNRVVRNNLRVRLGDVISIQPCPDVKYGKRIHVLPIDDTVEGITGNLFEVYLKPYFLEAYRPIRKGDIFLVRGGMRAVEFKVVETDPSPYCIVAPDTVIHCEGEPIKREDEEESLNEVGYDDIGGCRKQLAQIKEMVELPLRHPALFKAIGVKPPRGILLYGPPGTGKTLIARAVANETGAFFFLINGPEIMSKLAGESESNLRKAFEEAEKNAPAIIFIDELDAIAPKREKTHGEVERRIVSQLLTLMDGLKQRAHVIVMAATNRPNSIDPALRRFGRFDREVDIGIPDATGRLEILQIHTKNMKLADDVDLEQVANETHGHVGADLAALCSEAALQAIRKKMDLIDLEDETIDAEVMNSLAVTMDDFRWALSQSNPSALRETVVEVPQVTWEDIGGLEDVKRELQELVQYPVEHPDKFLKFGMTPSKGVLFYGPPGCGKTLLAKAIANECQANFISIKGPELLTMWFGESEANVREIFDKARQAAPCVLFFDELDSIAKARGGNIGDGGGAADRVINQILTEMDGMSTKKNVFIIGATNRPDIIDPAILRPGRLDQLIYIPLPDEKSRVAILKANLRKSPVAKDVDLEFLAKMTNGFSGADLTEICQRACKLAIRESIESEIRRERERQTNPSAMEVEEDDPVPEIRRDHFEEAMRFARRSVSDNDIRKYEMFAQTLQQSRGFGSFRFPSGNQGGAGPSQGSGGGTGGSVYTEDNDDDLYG
Hck-Nef inh = human Hck-Nef kinase inhibition; Recombinant Hck-YEEI plus Nef, Z-Lyte FRET kinase assay; inhibition, % at 20 µM; 220,000 compounds, 0.68% hits;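 active = Hck-Nef kinase inhibition above about 50%, limit read from the data; inactive = inhibition below that limit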
Tb hexokinase = T. brucei hexokinase 1 inhibition; recombinant TbHK1, G6PDH-coupled NADH A340; inhibition, % at 10 µM; 220,000 compounds, 0.11% hits; AID 1430;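 active = inhibition of 50% or more in the single-dose primary screen; inactive = inhibition below 50%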
RUNX1 CBFb TR = Runt-CBFb binding inhibition | shares compounds with Runt-CBFb FRET | TR-FRET RUNX1 Runt domain-CBFb binding | inhibition, % at 20 µM | 480 compounds, 20% hits | AID 1502; in the data active = inhibition above about 40%
A number is an active result. Compounds with a hit are over-represented: about 2.1% of the library has one in this group of screens.

How did Fc1ccc(-c2ccnc(=S)[nH]2)cc1 do in these assays?
Runt-SMMHC FRET: inactive; RanGTP-Imp inh: inactive; Runt-CBFb FRET: 52.1; p97 ATPase inh: inactive; Hck-Nef inh: inactive; Tb hexokinase: inactive; RUNX1 CBFb TR: inactive

Results for O=C(O)c1ccccc1N=Nc1c(O)[nH]c2ccc([N+](=O)[O-])cc12 ?
RanGTP-Imp inh: inactive

What do the screens show for `CCOc1ccc(/C=C2\SC(=S)N(NS(=O)(=O)c3ccccc3)C2=O)cc1OC`?
Runt-SMMHC FRET: inactive; RanGTP-Imp inh: inactive; Runt-CBFb FRET: inactive; p97 ATPase inh: inactive; Hck-Nef inh: inactive; Tb hexokinase: inactive

What do the screens show for `O=C(COc1cccc(Cl)c1Cl)Nc1ccc2c(c1)CCC2`?
Runt-SMMHC FRET: inactive; RanGTP-Imp inh: inactive; Runt-CBFb FRET: 63.1; p97 ATPase inh: inactive; Hck-Nef inh: inactive; Tb hexokinase: inactive; RUNX1 CBFb TR: inactive

How did Cc1cc(C(=O)CCC(=O)N(C)CC(=O)Nc2ccccc2Br)c(C)s1 do in these assays?
RanGTP-Imp inh: inactive

What do the screens show for `CCc1nn(CC(=O)NCCN2CCN(C)CC2)c(=O)c2cc3c(OC)cccc3n12`?
RanGTP-Imp inh: inactive

What do the screens show for `O=C1[C@@H]2Cc3c([nH]c4ccccc34)C(c3cccc([N+](=O)[O-])c3)N2C(=O)CN1C1CCN(Cc2ccccc2)CC1` (some centres not stated)?
RanGTP-Imp inh: inactive

What do the screens show for `CC(=O)Nc1ccc(S(=O)(=O)N2CCN(c3cc(C(F)(F)F)ccn3)CC2)cc1`?
Runt-SMMHC FRET: inactive; RanGTP-Imp inh: inactive; Runt-CBFb FRET: 56.2; p97 ATPase inh: inactive; Hck-Nef inh: inactive; Tb hexokinase: inactive; RUNX1 CBFb TR: 75.5

Results for CC1(C)OC(=O)C(=CNNc2c(Cl)cc(Cl)cc2Cl)C(=O)O1 ?
Runt-SMMHC FRET: inactive; RanGTP-Imp inh: inactive; Runt-CBFb FRET: inactive; p97 ATPase inh: inactive; Hck-Nef inh: inactive; Tb hexokinase: inactive

What do the screens show for `Cc1ccc(-c2ccc(/C=C3/NC(=O)NC3=O)o2)cc1[N+](=O)[O-]`?
Runt-SMMHC FRET: inactive; RanGTP-Imp inh: inactive; Runt-CBFb FRET: inactive; p97 ATPase inh: inactive; Hck-Nef inh: inactive; Tb hexokinase: inactive

How did COC(=O)c1cc(=O)nc2sc(-c3ccc(F)cc3)nn12 do in these assays?
Runt-SMMHC FRET: inactive; RanGTP-Imp inh: inactive; Runt-CBFb FRET: 51.5; p97 ATPase inh: inactive; Hck-Nef inh: inactive; Tb hexokinase: inactive; RUNX1 CBFb TR: inactive

Results for COCCCNC(=S)NCCCNc1nc2cc3c(cc2cc1C#N)OCO3 ?
Runt-SMMHC FRET: 140.5; RanGTP-Imp inh: 53.1; Runt-CBFb FRET: 78.1; p97 ATPase inh: inactive; Hck-Nef inh: inactive; Tb hexokinase: inactive; RUNX1 CBFb TR: inactive

How did CCNC(=S)N1CCN(C(=O)C(Cc2ccccc2)NC(C)=O)CC1 (configuration not stated) do in these assays?
Runt-SMMHC FRET: inactive; p97 ATPase inh: inactive; Hck-Nef inh: inactive; Tb hexokinase: inactive

Results for CCOC(=O)N1CCC(NC(=O)c2ccc3c(Cl)c4c(nc3c2)CCCC4)CC1 ?
Runt-SMMHC FRET: inactive; Runt-CBFb FRET: inactive; p97 ATPase inh: inactive; Hck-Nef inh: inactive; Tb hexokinase: inactive

Results for Cc1ccc2c(CN3CC(C)CC(C)C3)cc(=O)oc2c1 (configuration not stated) ?
RanGTP-Imp inh: inactive

What do the screens show for `Nc1nc2ccc(S(=O)(=O)N3CCCCC3)cc2s1`?
Runt-SMMHC FRET: inactive; RanGTP-Imp inh: inactive; Runt-CBFb FRET: 56.5; p97 ATPase inh: inactive; Hck-Nef inh: inactive; Tb hexokinase: inactive; RUNX1 CBFb TR: inactive

How did CC1N(C)c2cc(NC(=O)c3cccs3)c(P(=O)(Nc3ccc([N+](=O)[O-])cc3)N3CCOCC3)cc2C1(C)C (configuration not stated) do in these assays?
Runt-SMMHC FRET: inactive; RanGTP-Imp inh: inactive; Runt-CBFb FRET: inactive; p97 ATPase inh: inactive; Hck-Nef inh: inactive; Tb hexokinase: inactive

What do the screens show for `C/C(=N/NC(=O)c1cc(O)c(O)c(O)c1)c1ccc([N+](=O)[O-])cc1`?
Runt-SMMHC FRET: inactive; RanGTP-Imp inh: inactive; Runt-CBFb FRET: 54.4; p97 ATPase inh: inactive; Hck-Nef inh: inactive; Tb hexokinase: inactive; RUNX1 CBFb TR: 67.0

What do the screens show for `O=[N+]([O-])c1cccc(C(=S)N2CCN(c3ccccc3)CC2)c1`?
Runt-SMMHC FRET: inactive; RanGTP-Imp inh: inactive; Runt-CBFb FRET: 52.6; p97 ATPase inh: inactive; Hck-Nef inh: inactive; Tb hexokinase: inactive; RUNX1 CBFb TR: inactive

How did Cc1cc(C)c2c(n1)sc1c(O)cc(=O)[nH]c12 do in these assays?
Runt-SMMHC FRET: inactive; RanGTP-Imp inh: inactive; Runt-CBFb FRET: 51.9; p97 ATPase inh: inactive; Hck-Nef inh: inactive; Tb hexokinase: inactive; RUNX1 CBFb TR: inactive

How did Oc1ccc(Br)cc1/C=N/n1c(C2CCCCC2)n[nH]c1=S do in these assays?
RanGTP-Imp inh: inactive

Results for Cc1cc(Nc2cccc([N+](=O)[O-])c2)n2c(nc3ccccc32)c1C#N ?
Runt-SMMHC FRET: inactive; RanGTP-Imp inh: inactive; Runt-CBFb FRET: inactive; p97 ATPase inh: inactive; Hck-Nef inh: inactive; Tb hexokinase: inactive

What do the screens show for `COCCCNC(=O)C1=CCN(S(=O)(=O)c2ccc(C)cc2)CC1`?
RanGTP-Imp inh: inactive

What do the screens show for `Cc1ncc(CO)c(/C=N/NC(=O)c2cc(O)c(O)c(O)c2)c1O`?
Runt-SMMHC FRET: 50.9; RanGTP-Imp inh: inactive; Runt-CBFb FRET: 57.3; p97 ATPase inh: inactive; Hck-Nef inh: inactive; Tb hexokinase: inactive; RUNX1 CBFb TR: 65.6

How did COc1ccc(-c2nc3c(c(=O)c4ccccc4n3C)c(=O)n2Cc2ccccc2)cc1 do in these assays?
Runt-SMMHC FRET: inactive; RanGTP-Imp inh: inactive; Runt-CBFb FRET: 53.3; p97 ATPase inh: inactive; Hck-Nef inh: inactive; Tb hexokinase: inactive; RUNX1 CBFb TR: 60.6

Results for CC(=O)Nc1ccccc1NC(=O)C/C(C)=N/NC(=O)c1ccccn1 ?
RanGTP-Imp inh: inactive; p97 ATPase inh: inactive; Hck-Nef inh: inactive; Tb hexokinase: inactive

What do the screens show for `CCc1nc(SCC(=O)Nc2nccs2)c2oc3ccccc3c2n1`?
Runt-SMMHC FRET: inactive; RanGTP-Imp inh: inactive; Runt-CBFb FRET: inactive; p97 ATPase inh: inactive; Hck-Nef inh: inactive; Tb hexokinase: inactive

How did CCOc1ccc(-n2ccn(CC(=O)NCCc3ccccc3)c(=O)c2=O)cc1 do in these assays?
RanGTP-Imp inh: inactive

How did O=C(O)CN1C(=O)/C(=C\C(Br)=C\c2ccccc2)SC1=S do in these assays?
RanGTP-Imp inh: inactive

Results for COc1ccccc1N1C(=O)C=C(Sc2nc(C)cc(C)n2)C1=O ?
Runt-SMMHC FRET: 68.5; RanGTP-Imp inh: inactive; Runt-CBFb FRET: 59.7; p97 ATPase inh: inactive; Hck-Nef inh: inactive; Tb hexokinase: inactive; RUNX1 CBFb TR: inactive

What do the screens show for `Brc1ccc2[nH]c3c(c2c1)CCC3`?
Runt-SMMHC FRET: inactive; RanGTP-Imp inh: inactive; Runt-CBFb FRET: inactive; p97 ATPase inh: inactive; Hck-Nef inh: inactive; Tb hexokinase: inactive
